From ChEMBL document CHEMBL1122209, “Synthesis of N-[[(substituted-phenyl)carbonyl]amino]-1,2,3,6-tetrahydropyridines with analgesic and hyperglycemic activity” (J Med Chem, 1982)

Columns and labels:
Mus musculus [1] = assay: Analgesic activity was measured by phenylquinone writhing test in male Swiss albino mice at a dose of 0.004 mg/Kg, sc; assay type: functional
In short: (§1)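 Groups of five male Swiss albino mice (18-22 g). Test agent was suspended in physiological saline with Tween 80 by ultrasonic mixing and given sc. After 30 min, 0.03% phenyl-p-benzoquinone was given ip at 0.1 mL/10 g body weight. Total writhes were counted and compared with a vehicle-treated control group: % change = 100 − (treated writhes/control writhes × 100).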

Rattus norvegicus [2] = assay: Percentage change in blood glucose concentration in male Wistar rats after 2 hr post treatment at a dose of 100 mg/Kg po.; assay type: functional
In short: (§2)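 Groups of four male Wistar rats (230-260 g), fasted overnight. Test agent was suspended in 1% tragacanth in distilled water and given orally. Tail capillary blood was drawn at 0, 2 and 4 h. Serum glucose was determined spectrophotometrically from enzymatically produced NADH₂ (Barthelma-Czok procedure). Results are the mean of four animals; a positive value means hyperglycemic, a negative value hypoglycemic.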

Rattus norvegicus [3] = assay: Percentage change in blood glucose concentration in male Wistar rats after 4 hr post treatment at a dose of 100 mg/Kg po.; assay type: functional; in short: as §2
Rattus norvegicus [4] = assay: Percentage change in blood glucose concentration in male Wistar rats after 4 hr post treatment at a dose of 100 mg/Kg po; Hypoglycemic; assay type: functional; in short: as §2
Rattus norvegicus [5] = assay: Percentage change in blood glucose concentration in male Wistar rats after 2 hr post treatment at a dose of 100 mg/Kg po; Hypoglycemic; assay type: functional; in short: as §2
Rattus norvegicus [6] = assay: Percentage change in blood glucose concentration in male Wistar rats after 2 hr post treatment at a dose of 30 mg/Kg po; Hyperglycemic; assay type: functional; in short: as §2
Mus musculus [7] = assay: Analgesic activity was measured by phenylquinone writhing test in male Swiss albino mice at a dose of 0.004 mg/Kg, sc.; assay type: functional; in short: as §1
Rattus norvegicus [8] = assay: Percentage change in blood glucose concentration in male Wistar rats after 4 hr post treatment at a dose of 100 mg/Kg po; Hyperglycemic; assay type: functional; in short: as §2
Rattus norvegicus [9] = assay: Percentage change in blood glucose concentration in male Wistar rats after 2 hr post treatment at a dose of 100 mg/Kg po; Hyperglycemic; assay type: functional; in short: as §2
Mus musculus [10] = assay: Analgesic activity was measured by phenylquinone writhing test in male Swiss albino mice at a dose of 3.1 mg/Kg, sc.; conditions: read-out: Inhibition
Mus musculus [11] = assay: Analgesic activity was measured by phenylquinone writhing test in male Swiss albino mice at a dose of 0.038 mg/Kg, sc.; conditions: read-out: Inhibition
Rattus norvegicus [12] = assay: Percentage change in blood glucose concentration in male Wistar rats after 4 hr post treatment at a dose of 30 mg/Kg po; Hyperglycemic; assay type: functional; in short: as §2
Mus musculus [13] = assay: Analgesic activity was measured by phenylquinone writhing test in male Swiss albino mice at a dose of 50 mg/Kg, sc.; assay type: functional; in short: as §1
Rattus norvegicus [14] = assay: Antiinflammatory activity was measured by carrageenan-induced paw edema test in female Sprague-Dawley rats at dose of 12 mg/Kg sc after 5 hr
Rattus norvegicus [15] = assay: Antiinflammatory activity was measured by carrageenan-induced paw edema test in female Sprague-Dawley rats at dose of 12 mg/Kg sc after 3h

SMILES	inhibition in vivo at 0.004 mg/kg (Mus musculus [1])	Change (Rattus norvegicus [2])	Change (Rattus norvegicus [3])	other results
O=C(NN1CC=CCC1)c1ccccc1	73.6%	78%	50%	–
O=C(NN1CC=CCC1)c1cc(Cl)cc(Cl)c1	69.6%	3.8%	18.5%	–
O=C(NN1CC=CCC1)c1ccc(C(F)(F)F)cc1	46.4%	43.3%	37.3%	–
O=C(NN1CC=CCC1)c1ccccc1Cl	52%	16.9%	21.4%	–
Cc1ccccc1C(=O)NN1CC=CCC1	72%	–	–	Change (Rattus norvegicus [4]): -6.3%; Change (Rattus norvegicus [5]): -2.8%
O=C(NN1CC=CCC1)c1ccccc1F	64.8%	213%	127%	Change (Rattus norvegicus [6]): 50%
O=C(NN1CC=CCC1)c1ccc(Cl)cc1	61.6%	109%	26%	–
O=C(NN1CC=CCC1)c1ccc(Cl)cc1Cl	57.2%	–	1.3%	Change (Rattus norvegicus [5]): -6.5%
COc1cccc(C(=O)NN2CC=CCC2)c1	68.8%	113.3%	72.8%	–
Cc1ccc(C(=O)NN2CC=CCC2)cc1C	60.8%	92.3%	62.8%	–
O=C(NN1CC=CCC1)c1ccc(F)cc1	55.2%	124%	154%	–
COc1ccccc1C(=O)NN1CC=CCC1	69.6%	5.8%	6.3%	–
O=C(NN1CC=CCC1)c1ccc([N+](=O)[O-])cc1	–	–	–	inhibition in vivo at 0.004 mg/kg (Mus musculus [7]): 51%; Change (Rattus norvegicus [8]): 140.6%; Change (Rattus norvegicus [9]): 92.6%
COc1ccc(C(=O)NN2CC=CCC2)cc1	57.6%	69%	26%	–
Cc1ccc(C(=O)NN2CC=CCC2)cc1	48%	73%	41%	–
CN1CC[C@]23c4c5ccc(O)c4O[C@H]2[C@@H](O)C=C[C@H]3[C@H]1C5	–	–	–	inhibition in vivo at 3.1 mg/kg (Mus musculus [10]): 50%; inhibition in vivo at 0.038 mg/kg (Mus musculus [11]): 50%
O=C(NN1CC=CCC1)c1ccc(Cl)c(Cl)c1	48.8%	50%	59%	–
CC(C)(C)c1ccc(C(=O)NN2CC=CCC2)cc1	48.8%	1.8%	4.7%	–
O=C(NN1CC=CCC1)c1ccccc1C(F)(F)F	64%	1.2%	19.6%	–
O=C(NN1CC=CCC1)c1cccc(C(F)(F)F)c1	54.4%	114.8%	102%	–
Cc1cccc(C(=O)NN2CC=CCC2)c1	56%	117.2%	108.5%	Change (Rattus norvegicus [6]): 50%; Change (Rattus norvegicus [12]): 50%
O=C(NN1CC=CCC1)c1cccc(F)c1	65.6%	167.3%	137.8%	–
CC(=O)Oc1ccccc1C(=O)O [ASPIRIN]	–	–	–	inhibition in vivo at 50 mg/kg (Mus musculus [13]): 50%
CCCNC(=O)NS(=O)(=O)c1ccc(Cl)cc1 [CHLORPROPAMIDE]	–	–	–	Change (Rattus norvegicus [4]): -38%; Change (Rattus norvegicus [5]): -42%
COc1ccc2c(c1)c(CC(=O)O)c(C)n2C(=O)c1ccc(Cl)cc1 [INDOMETHACIN]	–	–	–	inhibition in vivo at 12 mg/kg (Rattus norvegicus [14]): 83%; inhibition in vivo at 12 mg/kg (Rattus norvegicus [15]): 17%
CCC(=O)O[C@](Cc1ccccc1)(c1ccccc1)[C@H](C)CN(C)C [PROPOXYPHENE]	50%	–	–	–
